Active and inactive are the calls of the source. No cut-off for these calls is given here.
Experiments:
[1] = Cytotoxicity against BSC1 cells assessed as radius zone size at 120 ug/disk; format: cell-based; details: chlorocebus aethiops, bsc-1
Outline: (§1)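 Disk diffusion assay with 120 µg loaded per disk. The read-out was the excess radius of the zone around the disk, in mm.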

[2] = test system: Trichophyton mentagrophytes; experiment: Antimicrobial activity against Trichophyton mentagrophytes at 120 ug/disk; format: functional; outline: as §1
Bacillus subtilis = experiment: Antimicrobial activity against Bacillus subtilis at 120 ug/disk; format: functional; outline: as §1
P388 = experiment: Cytotoxicity against mouse P388 cells; format: functional, cell-based
Candida albicans = experiment: Antimicrobial activity against Candida albicans at 120 ug/disk; format: functional, organism-based
HL-60 = experiment: Antiproliferative activity against human HL60 cells after 2 days; format: functional, cell-based; details: HL-60, 48 h
[3] = test system: Mycobacterium tuberculosis; experiment: Antimicrobial activity against Mycobacterium tuberculosis at 6.25 ug/mL; format: functional
Escherichia coli = experiment: Antimicrobial activity against Escherichia coli at 120 ug/disk; format: functional, organism-based

Compound: CCCCC[C@@H](C/C=C/CCC(=O)O)OC
- Activity [1]: > 4.5 mm
- zone of inhibition at 120 µg/disc ([2]; read-out: IZ): 3 mm
- zone of inhibition at 120 µg/disc (Bacillus subtilis; read-out: IZ): 2 mm
- IC50 (P388): > 100 µM

Compound: CCCCC[C@@H](C/C=C/CCC(=O)NC/C(=C/Cl)[C@H]1C(=O)C(C)(C)C(=O)[C@@H](C)[C@@]1(C)O)OC [MALYNGAMIDE S]
- Activity (Candida albicans): inactive
- IC50 (HL-60): 6 µM
- inhibition at 6.25 µg/mL [3]: 0%
- Activity [1]: > 4.5 mm
- Activity [2]: inactive
- Activity (Bacillus subtilis): inactive
- Activity (Escherichia coli): inactive
- IC50 (P388): 29 µM

— ChEMBL document CHEMBL1156405, “A new biologically active malyngamide from a New Zealand collection of the sea hare Bursatella leachii” (J Nat Prod, 2002)
